Test results reported in PubChem BioAssay.
Active and inactive are the calls of the source.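 Rule for the calls, unless noted: active = viability at or under a set limit in both replicates, limit being median viability minus 3 SD (cut at about 48% in these data, passing the limit was not always enough); inconclusive = at or under the limit in just one replicate; inactive = at or above the limit in both replicates.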

What was measured:
[1] = Her2 expression decrease, cell viability multiplex – SKBR3 breast tumor cells, AlphaScreen, ATP viability, primary screen (AID 461;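 active = Her2 level under about 52% in both replicate screens, with viability over 70% of control, limit read from the data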;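 for Her2 level: lower value means less Her2 protein in the cells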;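 for viability: percent of carrier control wells set as 100% viability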); details: SKBR3 Her2 protein level, 18-24 h, measured here: SKBR3 viability, ATP luminescence, at 10 µM
[2] = target: Receptor tyrosine-protein kinase erbB-2 (Homo sapiens) (UniProt P04626); test: as above; details: 18-24 h, at 10 µM, stronger effect = lower value
Sequence of Receptor tyrosine-protein kinase erbB-2 (Homo sapiens) (P04626 whole entry, looked up): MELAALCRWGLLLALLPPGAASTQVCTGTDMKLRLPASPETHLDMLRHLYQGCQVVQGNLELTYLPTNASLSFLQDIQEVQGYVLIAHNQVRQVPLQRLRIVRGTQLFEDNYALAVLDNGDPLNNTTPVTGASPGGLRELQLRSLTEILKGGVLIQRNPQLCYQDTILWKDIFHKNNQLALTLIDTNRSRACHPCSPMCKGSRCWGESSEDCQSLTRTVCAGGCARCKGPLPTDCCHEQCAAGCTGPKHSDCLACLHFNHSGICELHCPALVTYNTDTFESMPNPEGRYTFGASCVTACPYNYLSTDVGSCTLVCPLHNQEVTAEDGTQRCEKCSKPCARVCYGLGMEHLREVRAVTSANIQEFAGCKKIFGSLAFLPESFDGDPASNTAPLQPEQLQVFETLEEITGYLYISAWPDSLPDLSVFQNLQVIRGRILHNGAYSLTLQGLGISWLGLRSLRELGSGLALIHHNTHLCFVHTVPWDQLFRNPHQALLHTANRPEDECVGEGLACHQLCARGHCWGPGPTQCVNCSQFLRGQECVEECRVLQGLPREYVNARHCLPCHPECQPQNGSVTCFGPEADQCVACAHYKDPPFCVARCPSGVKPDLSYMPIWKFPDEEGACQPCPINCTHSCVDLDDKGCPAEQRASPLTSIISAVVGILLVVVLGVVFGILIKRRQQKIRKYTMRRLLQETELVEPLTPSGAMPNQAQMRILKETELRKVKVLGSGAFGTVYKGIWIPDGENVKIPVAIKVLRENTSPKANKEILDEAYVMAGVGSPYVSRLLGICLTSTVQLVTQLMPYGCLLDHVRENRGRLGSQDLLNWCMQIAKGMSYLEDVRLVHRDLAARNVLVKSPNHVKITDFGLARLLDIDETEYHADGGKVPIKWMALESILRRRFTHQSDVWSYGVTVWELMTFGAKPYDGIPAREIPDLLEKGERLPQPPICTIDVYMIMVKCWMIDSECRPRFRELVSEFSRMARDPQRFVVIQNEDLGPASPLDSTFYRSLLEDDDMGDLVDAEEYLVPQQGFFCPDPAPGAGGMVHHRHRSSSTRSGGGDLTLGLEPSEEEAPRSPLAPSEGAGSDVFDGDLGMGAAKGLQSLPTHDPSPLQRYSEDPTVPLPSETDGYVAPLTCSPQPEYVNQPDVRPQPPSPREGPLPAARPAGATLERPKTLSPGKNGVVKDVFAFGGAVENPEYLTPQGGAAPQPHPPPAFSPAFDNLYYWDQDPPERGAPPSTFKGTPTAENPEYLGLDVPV

[3] = reduced viability of SK-BR-3 breast cancer cells – cell-based, 24 h, human, pilot screen (AID 572;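 active = viability at or below 10% of carrier control in both of two separate runs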;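 note: compound exposure lasted between 18 and 24 h rather than exactly 24 h; 100% = carrier-treated control wells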); details: SK-BR-3 viability, CellTiter-Glo luminescence, at 10 µM, stronger effect = lower value
[4] = HUVEC growth inhibition – cell-based, human, primary screen (AID 575;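 active = viability at or below 30% in both replicate assays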;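 note: 100% = median of untreated cell wells with 0.1% DMSO on each plate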); details: HUVEC proliferation, CellTiter-Glo luminescence, 72 h; at 10 µM; stronger effect = lower value
Summary of the method: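 Material: primary human umbilical vein endothelial cells / Schedule: 72 h exposure, 37 °C, 5% CO2, 30 min RT equilibration / Signal: ATP-based CellTiter-Glo luminescent read / Read-out basis: percent of median DMSO-control luminescence / Control set: 32 DMSO-only cell-control wells (high), 32 MePR drug-control wells (low) per plate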

[5] = H69AR cell proliferation blockers – human, duplicate replicates, primary screen (AID 580); details: H69AR lung tumor cells viability, ATP luminescence, 72 h; at 10 µM; stronger effect = lower value;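 note: 100% = mean luminescence of untreated wells and 0% = no signal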
[6] = MRP1 drug-resistance reversers in H69AR cells – cell-based, doxorubicin co-treatment, pilot screen (AID 601;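 active = viability loss from added drug above about 55%, and viability with drug at most 40%, in both replicates, limit read from the data, passing the limit was not always enough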); details: CellTiter-Glo, 72 h, at 10 µM; for differential viability (reversal): stronger effect = higher value
[7] = yeast transport mutant growth inhibition pilot in 384-well plates, post-Golgi transport modulator project (AID 636; in the data active = inhibition above about 31%); details: absorbance 615 nm, about 18 h, stronger effect = higher value
[8] = growth suppression of yeast trafficking mutant, preliminary HTS, modulators of trafficking downstream of Golgi apparatus project, 1536-format plate, OD 615 nm (AID 637; in the data active = inhibition above about 30%); details: yeast transport mutant growth, absorbance 615 nm, 18 h; stronger effect = higher value
[9] = H69AR cells + 2 uM doxorubicin, measured here: viability with 2 uM doxorubicin, stronger effect = lower value
[10] = H69AR cells, compound alone cytotoxicity

| SMILES | viability [1] | Her2 level [2] | viability [3] | viability [4] | viability [5] | differential viability (reversal) ([6]; H69AR cells + 2 uM doxorubicin) | viability [6, 9] | viability [6, 10] | inhibition [7] | inhibition [8] |
| --- | --- | --- | --- | --- | --- | --- | --- | --- | --- | --- |
| CS(=O)(=O)N1CCN(c2ccccc2NC(=O)c2cccs2)CC1 | 99.5% | 100% (inactive) | 99.5% (inactive) | 108% (inactive) | 91.3% (inactive) | -5% (inactive) | 96.3% | 91.3% | -1.17% (inactive) | 1% (inactive) |
| CCOc1ccccc1-c1nc(-c2ccc(NC(=O)Cc3ccccc3OC)cc2)no1 | 90.5% | 114% (inactive) | 90.5% (inactive) | 75.3% (inactive) | 88.6% (inactive) | 5.33% (inactive) | 83.3% | 88.6% | 0.93% (inactive) | -5.81% (inactive) |
| O=C(N1CCOCC1)N1CCC(NC(=O)C23CC4CC(CC(C4)C2)C3)CC1 | 90% | 88% (inactive) | 90% (inactive) | 99.6% (inactive) | 98.8% (inactive) | 8.44% (inactive) | 90.4% | 98.8% | -6% (inactive) | 4.84% (inactive) |
| COCCNC(=O)c1cc2c(-c3ccccc3F)nn(C)c2s1 | 109% | 74% (inactive) | 109% (inactive) | 60.9% (inactive) | 93.9% (inactive) | 24.6% (inactive) | 69.3% | 93.9% | -6.53% (inactive) | -2.42% (inactive) |
| CCOc1cc(C(=O)NCc2nnc(SCC(=O)OC)n2C)cc(OCC)c1OCC | 98% | 85% (inactive) | 98% (inactive) | 104% (inactive) | 95.8% (inactive) | 8.31% (inactive) | 87.5% | 95.8% | -6.84% (inactive) | -2% (inactive) |
| Cc1ccc(-c2nn(-c3ccccc3)cc2CN(Cc2ccccc2)C(=O)CCC(=O)O)o1 | 100% | 94% (inactive) | 100% (inactive) | 86.5% (inactive) | 85.7% (inactive) | 8.97% (inactive) | 76.7% | 85.7% | -5.07% (inactive) | 3.02% (inactive) |
| O=C(NC1CC1)C1CCN(c2ccc(S(=O)(=O)N3CCOCC3)cc2)CC1 | 92.5% | 138% (inactive) | 92.5% (inactive) | 83% (inactive) | 94.7% (inactive) | 17.1% (inactive) | 77.7% | 94.7% | -0.13% (inactive) | -10% (inactive) |
| C=COC(=O)CSc1snc(SCC(=O)OC)c1C#N | 85.5% | 92.5% (inactive) | 85.5% (inactive) | 66.2% (inactive) | 98.9% (inactive) | 3.02% (inactive) | 95.9% | 98.9% | -5.89% (inactive) | 6.98% (inactive) |
| COC(=O)COc1nc(C)c(Br)c(OC)n1 | 96.5% | 99% (inactive) | 96.5% (inactive) | 105% (inactive) | 116% (inactive) | 25.9% (inactive) | 90% | 116% | -3.95% (inactive) | 7.54% (inactive) |
| O=C(O)c1cc(-c2ccccc2Cl)n[nH]1 | 92% | 93.5% (inactive) | 92% (inactive) | 95.6% (inactive) | 81% (inactive) | 1.79% (inactive) | 79.2% | 81% | -2.34% (inactive) | 2.38% (inactive) |
| Nc1cc(C(=O)O)ccc1Nc1ccc(F)c(F)c1 | 88% | 112% (inactive) | 88% (inactive) | 89.2% (inactive) | 105% (inactive) | 10.3% (inactive) | 94.3% | 105% | 2.4% (inactive) | 4.75% (inactive) |
| COc1ccc(-c2cn3c(C)c(C(=O)Nc4cc(NC(C)=O)ccc4OC)sc3n2)cc1 | 92% | 79.5% (inactive) | 92% (inactive) | 71.5% (inactive) | 20.2% (active) | -42.9% (inactive) | 63.1% | 20.2% | -5.73% (inactive) | -2.13% (inactive) |
| Nc1nonc1N1CCCCC1 | 85.5% | 152% (inactive) | 85.5% (inactive) | 106% (inactive) | 99.1% (inactive) | 11.5% (inactive) | 87.6% | 99.1% | -3.51% (inactive) | -7.33% (inactive) |
| CCOc1cc(N2CCOCC2)c(OCC)cc1NC(=O)COC(=O)CCc1c[nH]c2ccccc12 | 97.5% | 98.5% (inactive) | 97.5% (inactive) | 105% (inactive) | 99.4% (inactive) | 4.66% (inactive) | 94.8% | 99.4% | -8.38% (inactive) | -8.83% (inactive) |
| CC1CN=C(N(C(=O)Nc2ccccc2)c2ccc(S(=O)(=O)N3CCOCC3)cc2)S1 (stereo not given) | 95.5% | 108% (inactive) | 95.5% (inactive) | 91.5% (inactive) | 95.3% (inactive) | 16.8% (inactive) | 78.5% | 95.3% | -0.51% (inactive) | -8.67% (inactive) |
| CCOC(=O)N1CCN(C(=O)CSc2nnc(-c3cc(OC)cc(OC)c3)o2)CC1 | 86.5% | 75.5% (inactive) | 86.5% (inactive) | 92.7% (inactive) | 85.7% (inactive) | -3.85% (inactive) | 89.5% | 85.7% | -5.66% (inactive) | -1% (inactive) |
| Cc1ccc(-n2nnnc2SCC(=O)N2CCN(C(=O)c3ccco3)CC2)c(C)c1 | 119% | 84.5% (inactive) | 119% (inactive) | 86% (inactive) | 95.5% (inactive) | 0.745% (inactive) | 94.8% | 95.5% | -7.76% (inactive) | -2.18% (inactive) |
| COc1ccc(/C(O)=C2/C(=O)C(=O)N(CCCN(C)C)C2c2ccc(Cl)cc2)cc1OC (stereo not given) | 101% | 97.5% (inactive) | 101% (inactive) | 103% (inactive) | 103% (inactive) | -1.86% (inactive) | 105% | 103% | 0.4% (inactive) | -3.39% (inactive) |
| CCOC(=O)N1CCC(NC(=O)CS(=O)(=O)Cc2nc(-c3ccccc3C)oc2C)CC1 | 105% | 95% (inactive) | 105% (inactive) | 114% (inactive) | 95.7% (inactive) | -4.35% (inactive) | 100% | 95.7% | -3.73% (inactive) | 0.66% (inactive) |
| CC(=O)OCC(=O)c1ccc2ccn(C(C)=O)c2c1 | 106% | 89% (inactive) | 106% (inactive) | 94.9% (inactive) | 90.5% (inactive) | -1.94% (inactive) | 92.5% | 90.5% | -5.33% (inactive) | 3.11% (inactive) |
| COCCN(C(=O)c1csnn1)C(C(=O)NC(C)(C)C)c1cccc(OC)c1 (stereo not given) | 89.5% | 91% (inactive) | 89.5% (inactive) | 120% (inactive) | 97.9% (inactive) | 0.985% (inactive) | 96.9% | 97.9% | -4.4% (inactive) | 0% (inactive) |
| CN(CCc1ccccn1)C(=O)CCNC(=O)Cn1cnc2ccccc2c1=O | 99.5% | 97.5% (inactive) | 99.5% (inactive) | 88.9% (inactive) | 96.4% (inactive) | 13.9% (inactive) | 82.5% | 96.4% | -2.86% (inactive) | -1.9% (inactive) |
| Cc1cnc(C(=O)Nc2ccc(N3CCOCC3)cc2)cn1 | 95% | 87% (inactive) | 95% (inactive) | 116% (inactive) | 100% (inactive) | 11.7% (inactive) | 88.5% | 100% | -1.32% (inactive) | -1.45% (inactive) |
| CCN(C(=O)Cc1c(C(=O)O)[nH]c2ccccc12)c1cc(OC)ccc1OC | 112% | 84% (inactive) | 112% (inactive) | 94.1% (inactive) | 92.7% (inactive) | -2.61% (inactive) | 95.3% | 92.7% | -6.62% (inactive) | 4.5% (inactive) |
| COc1ccc(CN2CC(C(=O)NCCCOC(C)C)CC2=O)cc1 (stereo not given) | 101% | 90.5% (inactive) | 101% (inactive) | 107% (inactive) | 99.1% (inactive) | 3.83% (inactive) | 95.2% | 99.1% | -2.11% (inactive) | 0.81% (inactive) |
| CCOc1ccccc1NC(=O)N1C2CCCC1CC(NC(=O)C1CC1)C2 (stereo not given) | 102% | 95% (inactive) | 102% (inactive) | 107% (inactive) | 96.8% (inactive) | 6.77% (inactive) | 90% | 96.8% | -6% (inactive) | 2.58% (inactive) |
| CNC(=O)c1nnn(Cc2ccccc2)c1NC(C)=O | 97.5% | 105% (inactive) | 97.5% (inactive) | 104% (inactive) | 88.9% (inactive) | -7.25% (inactive) | 96.1% | 88.9% | 1.35% (inactive) | 12.5% (inactive) |
| COc1cc(Cl)c(C)cc1NC(=O)COC(=O)c1cnc(C)cn1 | 108% | 110% (inactive) | 108% (inactive) | 95.1% (inactive) | 97% (inactive) | -2.33% (inactive) | 99.3% | 97% | -4.25% (inactive) | -0.95% (inactive) |
